ChEMBL document CHEMBL1125014, “Synthesis and structure-activity relationships of new 9-N-alkyl derivatives of 9(S)-erythromycylamine” (1990)
Converted amounts (≈) assume the structure as drawn.

How the values were obtained:
Streptococcus pyogenes [1] = experiment: MIC value measured against streptococcus pyogenes C203; type: functional
Staphylococcus aureus [2] = experiment: MIC value measured against staphylococcus aureus X1; type: functional
Mus musculus [3] = experiment: ED50 value was measured by sc administration against streptococcus pneumoniae infection in mice (in vivo, in experiment 1); type: functional
How it was run: (§1)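 Infected mice were dosed orally or subcutaneously at 1 and 5 h postinfection, 0.25 mL of antibiotic solution in 10% aqueous ethanol per dose. Tartaric acid was added where needed for solubility. Several dose concentrations were tested to give the ED50.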

Mus musculus [4] = experiment: ED50 value was measured by po administration against streptococcus pneumoniae infection in mice (in vivo, in experiment 2); type: functional; how it was run: as §1
Streptococcus pneumoniae [5] = experiment: MIC value measured against streptococcus pneumoniae Park1; type: functional
Haemophilus influenzae [6] = experiment: MIC value was measured against haemophilus influenzae CL; type: functional
Mus musculus [7] = experiment: ED50 value was measured by sc administration against staphylococcus aureus infection in mice (in vivo, in experiment 2); type: functional; how it was run: as §1
Mus musculus [8] = experiment: ED50 value was measured by sc administration against staphylococcus aureus infection in mice (in vivo, in experiment 1); type: functional; how it was run: as §1
Mus musculus [9] = experiment: ED50 value was measured by sc administration against streptococcus pyogenes infection in mice (in vivo, in experiment 1); type: functional; how it was run: as §1
Mus musculus [10] = experiment: ED50 value was measured by po administration against streptococcus pneumoniae infection in mice (in vivo, in experiment 1); type: functional; how it was run: as §1
Staphylococcus aureus [11] = experiment: Effective dose against mice infected with Staphylococcus aureus after peroral administration (in vivo); type: functional; conditions: in Mus musculus, po
Streptococcus pyogenes [12] = experiment: Effective dose against mice infected with streptococcus pyogenes after peroral administration (in vivo); type: functional; conditions: in Mus musculus, po
Mus musculus [13] = experiment: ED50 value was measured by po administration against streptococcus pyogenes infection in mice (in vivo, in experiment 2); type: functional; how it was run: as §1
Haemophilus influenzae [14] = experiment: MIC value was measured against haemophilus influenzae.; type: functional
How it was run: (§2)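 Susceptibility determined by standard agar-dilution method against a panel of bacterial strains.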

Mus musculus [15] = experiment: ED50 value was measured by po administration against staphylococcus aureus infection in mice (in vivo, in experiment 1); type: functional; how it was run: as §1
[16] = test system: Staphylococcus epidermidis; experiment: microbe, parasite or virus in culture; type: functional
Mus musculus [17] = experiment: ED50 value was measured by po administration against streptococcus pyogenes infection in mice (in vivo, in experiment 1); type: functional; how it was run: as §1
Mus musculus [18] = experiment: ED50 value was measured by sc administration against streptococcus pneumoniae infection in mice (in vivo, in experiment 2); type: functional; how it was run: as §1
Mus musculus [19] = experiment: ED50 value was measured by sc administration against streptococcus pyogenes infection in mice (in vivo, in experiment 2); type: functional; how it was run: as §1
Streptococcus pneumoniae [20] = experiment: Effective dose against mice infected with streptococcus pneumoniae after peroral administration (in vivo); type: functional; conditions: in Mus musculus, po
Mus musculus [21] = experiment: ED50 value was measured by po administration against staphylococcus aureus infection in mice (in vivo, in experiment 2); type: functional; how it was run: as §1
Mus musculus [22] = experiment: ED50 value was measured against streptococcus pneumoniae after po administration in mice (in vivo, in experiment 2); type: functional; how it was run: as §1
Mus musculus [23] = experiment: ED50 value was measured against staphylococcus aureus after po administration in mice (in vivo, in experiment 2); type: functional; how it was run: as §1
Mus musculus [24] = experiment: ED50 value was measured against streptococcus pneumoniae after sc administration in mice (in vivo, in experiment 2); type: functional; how it was run: as §1
Mus musculus [25] = experiment: ED50 value was measured against streptococcus pyogenes after sc administration in mice (in vivo, in experiment 2); type: functional; how it was run: as §1
Mus musculus [26] = experiment: ED50 value was measured against staphylococcus aureus after sc administration in mice (in vivo, in experiment 2); type: functional; how it was run: as §1
Mus musculus [27] = experiment: ED50 value was measured against streptococcus pyogenes after po administration in mice (in vivo, in experiment 2); type: functional; how it was run: as §1
Enterococcus faecalis = experiment: MIC value was measured against streptococcus faecalis X66; type: functional; how it was run: as §2
Streptococcus pneumoniae [28] = experiment: MIC value was measured against streptococcus pneumoniae park1
Mus musculus [29] = species: Mus musculus; experiment: ED50 value was measured against streptococcus pyogenes infection in mice.; type: functional; how it was run: as §1
Mus musculus [30] = experiment: ED50 value was measured against staphylococcus aureus infection in mice (in vivo, in experiment 1); type: functional; how it was run: as §1
Mus musculus [31] = experiment: ED50 value was measured against streptococcus pyogenes after sc administration in mice (in vivo, in experiment 1); type: functional; how it was run: as §1
Mus musculus [32] = experiment: ED50 value was measured against staphylococcus aureus after sc administration in mice (in vivo, in experiment 1); type: functional; how it was run: as §1
Mus musculus [33] = experiment: ED50 value was measured against streptococcus pneumoniae after po administration in mice (in vivo, in experiment 1); type: functional; how it was run: as §1
Mus musculus [34] = experiment: ED50 value was measured against streptococcus pyogenes after po administration in mice (in vivo, in experiment 1); type: functional; how it was run: as §1
Mus musculus [35] = experiment: ED50 value was measured against streptococcus pneumoniae after sc administration in mice (in vivo, in experiment 1); type: functional; how it was run: as §1

| MIC (Streptococcus pyogenes [1]) | MIC (Staphylococcus aureus [2]) | MIC (Streptococcus pneumoniae [5]) | MIC (Haemophilus influenzae [6]) | MIC (Haemophilus influenzae [14]) | MIC [16] | SMILES | ED50 (Staphylococcus aureus [11]) | ED50 (Streptococcus pyogenes [12]) | ED50 (Streptococcus pneumoniae [20]) | further results |
| --- | --- | --- | --- | --- | --- | --- | --- | --- | --- | --- |
| 0.12 µg/mL (≈ 0.151 µM) | 0.5 µg/mL (≈ 0.63 µM) | 0.015 µg/mL (≈ 0.0189 µM) | 1 µg/mL (≈ 1.26 µM) | 1 µg/mL (≈ 1.26 µM) | 0.25 µg/mL (≈ 0.315 µM) | CC[C@H]1OC(=O)[C@H](C)[C@@H](OC2CC(C)(OC)C(O)C(C)O2)[C@H](C)[C@@H](OC2OC(C)CC(N(C)C)C2O)[C@](C)(O)C[C@@H](C)[C@H](NCCOC)[C@H](C)[C@@H](O)[C@]1(C)O (stereo partly drawn) | 35 mg/kg | 16 mg/kg | 19 mg/kg | ED50 (Mus musculus [3]): 2 mg/kg; ED50 (Mus musculus [4]): 19 mg/kg; ED50 (Mus musculus [7]): 2.5 mg/kg; ED50 (Mus musculus [8]): 2 mg/kg; ED50 (Mus musculus [9]): 1.7 mg/kg; ED50 (Mus musculus [10]): 25 mg/kg; ED50 (Mus musculus [13]): 16 mg/kg; ED50 (Mus musculus [15]): 44 mg/kg; ED50 (Mus musculus [17]): 16 mg/kg; ED50 (Mus musculus [18]): 3.3 mg/kg; ED50 (Mus musculus [19]): 2.1 mg/kg; ED50 (Mus musculus [21]): 35 mg/kg |
| 0.06 µg/mL (≈ 0.0743 µM) | 0.5 µg/mL (≈ 0.62 µM) | 0.03 µg/mL (≈ 0.0372 µM) | 0.5 µg/mL (≈ 0.62 µM) | 0.5 µg/mL (≈ 0.62 µM) | 0.5 µg/mL (≈ 0.62 µM) | CC[C@H]1OC(=O)[C@H](C)[C@@H](OC2CC(C)(OC)C(O)C(C)O2)[C@H](C)[C@@H](OC2OC(C)CC(N(C)C)C2O)[C@](C)(O)C[C@@H](C)[C@H](NCCCOC)[C@H](C)[C@@H](O)[C@]1(C)O (stereo partly drawn) | 16 mg/kg | 14 mg/kg | 16 mg/kg | ED50 (Mus musculus [22]): 17 mg/kg; ED50 (Mus musculus [23]): 36 mg/kg; ED50 (Mus musculus [24]): 8.3 mg/kg; ED50 (Mus musculus [25]): 2.1 mg/kg; ED50 (Mus musculus [26]): 3.7 mg/kg; ED50 (Mus musculus [27]): 19 mg/kg |
| 0.06 µg/mL (≈ 0.0724 µM) | 1 µg/mL (≈ 1.21 µM) | – | 4 µg/mL (≈ 4.82 µM) | – | 0.25 µg/mL (≈ 0.302 µM) | CC[C@H]1OC(=O)[C@H](C)[C@@H](OC2CC(C)(OC)C(O)C(C)O2)[C@H](C)[C@@H](OC2OC(C)CC(N(C)C)C2O)[C@](C)(O)C[C@@H](C)[C@H](NCC2CC=CCC2)[C@H](C)[C@@H](O)[C@]1(C)O (stereo partly drawn) | 20 mg/kg | 15 mg/kg | 9 mg/kg | MIC (Enterococcus faecalis): 0.25 µg/mL (≈ 0.302 µM); MIC (Streptococcus pneumoniae [28]): 0.008 µg/mL (≈ 0.00965 µM) |
| 0.015 µg/mL (≈ 0.0182 µM) | – | 0.015 µg/mL (≈ 0.0182 µM) | 4 µg/mL (≈ 4.86 µM) | 4 µg/mL (≈ 4.86 µM) | 0.5 µg/mL (≈ 0.607 µM) | CC[C@H]1OC(=O)[C@H](C)[C@@H](OC2CC(C)(OC)C(O)C(C)O2)[C@H](C)[C@@H](OC2OC(C)CC(N(C)C)C2O)[C@](C)(O)C[C@@H](C)[C@H](NCCCSC)[C@H](C)[C@@H](O)[C@]1(C)O (stereo partly drawn) | 50 mg/kg | – | 18 mg/kg | ED50 (Mus musculus [29]): 7 mg/kg |
| 0.12 µg/mL (≈ 0.143 µM) | 1 µg/mL (≈ 1.19 µM) | 0.015 µg/mL (≈ 0.0179 µM) | 2 µg/mL (≈ 2.39 µM) | 2 µg/mL (≈ 2.39 µM) | 1 µg/mL (≈ 1.19 µM) | CC[C@H]1OC(=O)[C@H](C)[C@@H](OC2CC(C)(OC)C(O)C(C)O2)[C@H](C)[C@@H](OC2OC(C)CC(N(C)C)C2O)[C@](C)(O)C[C@@H](C)[C@H](NCCOCCOC)[C@H](C)[C@@H](O)[C@]1(C)O (stereo partly drawn) | 22 mg/kg | 27 mg/kg | 23 mg/kg | ED50 (Mus musculus [30]): 78 mg/kg; ED50 (Mus musculus [31]): 5.3 mg/kg; ED50 (Mus musculus [32]): 3.8 mg/kg; ED50 (Mus musculus [33]): 43 mg/kg; ED50 (Mus musculus [34]): 37 mg/kg; ED50 (Mus musculus [35]): 1.4 mg/kg |
